Experimental data taken from PubChem BioAssay AID651723 (Broad Institute, 2012).
Hit rate of the full screen: of about 350,000 compounds, about 740 (0.21%) were called active. This is one part of a sample in which actives are shown more often than they occur.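 The calls were made as follows: active = every replicate reaching activation of at least 50%, whatever the mean replicate activation; inconclusive = replicates that disagree or another doubt; inactive = the rest.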

Assay: compounds raising PGC1a acetylation signal, primary screen, PGC1a modulator project, cell-based, U2OS, AlphaScreen, signal-increasing mode (AID 651723)
Conditions: overnight, at 15.6 µM, stronger effect = higher value
In short: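 System – flag-PGC1a/GCN5 U2OS cells · Quantity – 7000 U2OS cells per well · Signal – AlphaScreen proximity luminescence, anti-acetyl-lysine antibody · Schedule – overnight compound treatment, 37 °C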
For `CN(C)CC1Oc2ccccc2OC1(O)c1ccccc1` (configuration not stated), the activation was 249% (active).
For `COC1C(O)C(C)OC(OC2CCC3(C=O)C(CCC4C3CCC3(C)C(C5=CC(=O)OC5)CCC43O)C2)C1O` (configuration not stated), the activation was -82.1% (inactive).
With `O=C(CSC1c2ccccc2-c2ccccc21)N/N=C/c1ccccc1` the activation was 73% (active).
With `CC(=O)OC1C2(CC3N4C(=O)C5(CO)SSC4(CC31O)C(=O)N5C)OC(C)C(C)(C)C2=O` (configuration not stated) the activation was -60.7% (inactive).
For `c1ccc(C(CN2CCCCC2)c2ccccc2)cc1`, the activation was -40.7% (inactive).
For `CCC(C)(O)C(=O)OC1C(=O)OC2CC3C(C)=CC(=O)C(O)C3(C)C3C4(O)OCC23C1C(C)C4O` (configuration not stated), the activation was -80% (inactive).
With `O=C(c1cc(S(=O)(=O)N2CCOCC2)ccc1F)N1CCC2(CC1)OCCO2` the activation was -52.8% (inactive).
